EC50, IC50 and CC50 data for 7 compounds are collected here from ChEMBL document CHEMBL1177654, “[d4U]-spacer-[HI-236] double-drug inhibitors of HIV-1 reverse-transcriptase” (Bioorg Med Chem, 2010).

In data set [1] the test system is Human immunodeficiency virus 1. The data set can be described thus: Antiviral activity against HIV1 3B infected in human MT-2 cells assessed as inhibition of viral-mediated cell death after 5 days by MTT assay. In kind it is functional, organism-based. The conditions noted are these: Human immunodeficiency virus 1, 3B, MT2, 120 h. Put shortly: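 MT-2 cells at 1 × 10^5 cells/mL infected with wild-type HIV-IIIB at MOI 0.1, cultured 5 days in RPMI 1640 with 10% dFBS and kanamycin across varying compound concentrations in triplicate. MTT added for 5 h, cells lysed with acidified isopropanol, absorbance read at 595 nm. Triplicate averages plotted as dose-response curves; EC50 is the concentration inhibiting viral-mediated cell death by 50%.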

The target in data set [2] is Human immunodeficiency virus type 1 reverse transcriptase (Human immunodeficiency virus 1, UniProt Q72547). The data set can be described thus: Inhibition of HIV1 reverse transcriptase-mediated thymidine incorporation into D23/D36 primer-template preincubated for 15 mins by polyacrylamide gel-electrophoresis. Put shortly:
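RT at 6 nM active sites (from pre-steady-state active-site titration) pre-incubated ≥15 min with 1 μM 5′-radiolabelled D23/D36 primer/template, then ≥15 min on ice with inhibitor (DMSO held constant, <2%; DMSO-only control). Reaction started with 5 μM dTTP plus 10 mM MgCl2 (final concentrations), 15 min at 37 °C, quenched with 0.3 M EDTA. Products resolved on 20% denaturing PAGE. IC50 taken from a hyperbolic fit of product versus inhibitor concentration.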
On the technique in general: Uptake of a labelled nucleoside into DNA is a usual measure of proliferation.

Another data set concerns MT2. The data set can be described thus: Cytotoxicity against human MT2 cells after 5 days by MTT assay. In kind it is cell-based. The conditions noted are these: mt2, 120 h. Put shortly: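 Mock-infected MT-2 cells (1 × 10^5 cells/mL) grown 5 days in RPMI 1640 with 10% dFBS and kanamycin at varying compound concentrations, in triplicate. Viability read by MTT (5 h), then acidified isopropanol lysis and absorbance at 595 nm. Triplicate averages plotted against concentration; CC50 is the concentration reducing viable cells by 50%.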
On the technique in general: Tetrazolium dyes change colour on reduction, which living cells bring about.

Structures are written as SMILES.

For orientation: EC50 means the midpoint of the concentration-response curve. By IC50 is commonly meant the concentration that gives 50% inhibition. The low end stands for greater potency, the high end for weaker potency. As a reminder, the CC50 is the concentration that lowers cell viability or growth by half. For the compound `COc1ccc(OCCOCC#Cc2cn([C@H]3C=C[C@@H](CO)O3)c(=O)[nH]c2=O)c(CCNC(=S)Nc2ccc(Br)cn2)c1`, the EC50 in data set [1] amounted to 1300 nM. The same compound had an IC50 in data set [2] of 575 nM. Besides, the CC50 in the data set on MT2 was 38000 nM.

As for `COc1ccc(OCCOCCOCC#Cc2cn([C@H]3C=C[C@@H](CO)O3)c(=O)[nH]c2=O)c(CCNC(=S)Nc2ccc(Br)cn2)c1`, the EC50 in data set [1] was 1900 nM. This compound displayed an IC50 in data set [2] of 850 nM. The compound further yielded a CC50 in the data set on MT2 of 43000 nM.

Turning to `COC(=O)[C@H](C)NP(=O)(OC[C@@H]1C=C[C@H](n2cc(C#CCOCCOCCOCCOCCOc3ccc(OC)cc3CCNC(=S)Nc3ccc(Br)cn3)c(=O)[nH]c2=O)O1)Oc1ccc(C)cc1` (stereo not given in full), the EC50 in data set [1] turned out to be 2900 nM. This compound also returned an IC50 in data set [2] of 2300 nM. In the data set with MT2, this compound displayed a CC50 of 11000 nM.

Turning to `Cc1cn([C@H]2C=C[C@@H](CO)O2)c(=O)[nH]c1=O` [STAVUDINE], the EC50 in data set [1] is 2300 nM. The same compound showed an IC50 in data set [2] of 9600 nM. The CC50 with MT2 was more than 100000 nM.

For the compound `COc1ccc(OC)c(CCNC(=S)Nc2ccc(Br)cn2)c1`, in data set [2], inhibition was half-maximal at 38 nM (IC50). Also, the CC50 in the data set on MT2 is more than 1000 nM.

Consider `COc1ccc(OCCOCCOCCOCCOCC#Cc2cn([C@H]3C=C[C@@H](CO)O3)c(=O)[nH]c2=O)c(CCNC(=S)Nc2ccc(Br)cn2)c1`, for which the EC50 in data set [1] amounted to 3100 nM. This compound also showed an IC50 in data set [2] of 1400 nM. In the data set with MT2, the midpoint of cytotoxicity, the CC50, lay at 18000 nM.

Turning to `COc1ccc(OCCC#Cc2cn([C@H]3C=C[C@@H](CO)O3)c(=O)[nH]c2=O)c(CCNC(=S)Nc2ccc(Br)cn2)c1`, the EC50 in data set [1] was determined as 250 nM. In data set [2], this compound yielded an IC50 of 61 nM. In the data set on MT2, this compound had a CC50 of 17000 nM.
